Data set [1] concerns Mycobacterium tuberculosis. The experiment in a line: Antimycobacterial activity against Mycobacterium tuberculosis H37Rv after 7 days. The format is functional. Particulars: 168 h. The gist of the method: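 HT-SPOTi agar growth inhibition in 96-well format. Serially diluted DMSO solutions were mixed into Middlebrook 7H10 agar (kept at 55 °C) with 0.05% glycerol and 10% OADC. Controls were DMSO-only wells and isoniazid. Each well received 2×10³ CFU of culture (pre-grown rolling at 2 rpm or standing, 37 °C). Plates ran 7 days at 37 °C. MIC = lowest concentration with no visible growth.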

Data set [2] in a line: Cytotoxicity against mouse RAW264.7 cells. The format is cell-based. The gist of the method: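 RAW264.7 mouse macrophages assessed by resazurin viability assay. GIC50 interpolated at 50% viability versus control.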
Data set [3] can be described thus: Selectivity index, ratio of GIC50 for mouse RAW264.7 cells to MIC for Mycobacterium tuberculosis H37Rv. The format is toxicity. Particulars: read-out: Selectivity Index. The gist of the method: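 Cytotoxicity was measured in mouse macrophage RAW264.7 cells by resazurin viability readout. GIC50 was interpolated at 50% viability versus untreated control. SI = GIC50 divided by the M. tuberculosis MIC from the agar spot assay.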

The nature of data set [4]: Binding affinity to 192 base-pair fragment HexB (unknown origin) at 1 to 10 uM after 30 mins by DNaSeI footprinting assay. The gist of the method:
(§1)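 Radiolabelled HexB fragment in 10 mM Tris–HCl pH 7.5 with 0.1 mM EDTA, mixed with ligand in 10 mM Tris–HCl pH 7.5 with 10 mM NaCl. Equilibrated 30 min at room temperature, then DNase I in 20 mM NaCl, 2 mM MgCl₂, 2 mM MnCl₂ for 1 min. Heated 100 °C 3 min, resolved on 8% denaturing polyacrylamide gels, phosphorimaged. GA purine markers and no-ligand control lanes included.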

A short description of data set [5]: Binding affinity to 192 base-pair fragment HexB 5-CAATTG-3 (unknown origin) at 5 to 10 uM after 30 mins by DNaSeI footprinting assay. A digest of the protocol:
as §1

Data set [6] is described as follows: Binding affinity to 192 base-pair fragment HexB (unknown origin) at 5 to 10 uM after 30 mins by DNaSeI footprinting assay. A digest of the protocol:
as §1

The test system of data set [7] is unidentified. The experiment in a line: Binding affinity to 192 base-pair fragment HexB 5-TAATTA-3 (unknown origin) at 5 to 10 uM after 30 mins by DNaSeI footprinting assay. The gist of the method: as §1
A short description of data set [8]: Binding affinity to 192 base-pair fragment HexB 5-TTATAA-3 (unknown origin) at 5 to 10 uM after 30 mins by DNaSeI footprinting assay. The gist of the method: as §1
Data set [9] can be described thus: Binding affinity to 192 base-pair fragment HexB 5-ATTAAT-3 (unknown origin) at 1 to 10 uM after 30 mins by DNaSeI footprinting assay. A digest of the protocol:
as §1

Data set [10] deals with unidentified. The experiment in a line: Binding affinity to 192 base-pair fragment HexB 5-AATATT-3 (unknown origin) at 1 to 10 uM after 30 mins by DNaSeI footprinting assay. A digest of the protocol:
as §1

Data set [11] concerns unidentified. The experiment in a line: Binding affinity to 192 base-pair fragment HexB 5-ACATAT-3 (unknown origin) at 1 to 10 uM after 30 mins by DNaSeI footprinting assay. A digest of the protocol: as §1
Data set [12] is described as follows: Binding affinity to 5'-ACVHA-3' (V= A or G or C; H= C or T or A) (unknown origin) at 2 uM after 45 mins by ethidium bromide assay. A digest of the protocol:
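Hairpin oligonucleotides from a 512-member five-bp library at 1 µM base pairs final with 4.4 µM ethidium bromide in 0.1 M Tris–HCl, 0.1 M NaCl, pH 8. Fluorescence read after 15 min at room temperature (ex 545, em 595 nm). Ligand added at 2 µM final (DMSO), read again after 45 min. Triplicates; % fluorescence reduction relative to no-drug and no-DNA controls.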

The source of these data is ChEMBL document CHEMBL3588772, “Synthesis, anti-mycobacterial activity and DNA sequence-selectivity of a library of biaryl-motifs containing polyamides” (Bioorg Med Chem, 2015).

Converted amounts (≈) assume the structure as drawn. The source made the active and inactive calls. The calls are words filed in the database; no cut-off is given here.

As a reminder, the MIC is the lowest concentration that inhibits growth of the organism. Lower therefore signals inhibition by little substance. As usually defined, the GI50 is the concentration giving 50% growth inhibition. Higher therefore signals lower sensitivity of the cells. As for `Cc1nc(-c2ccsc2)sc1C(=O)Nc1cc(C(=O)Nc2cc(C(=O)NCCCN(C)C)n(C)c2)n(C)c1`, 250 µg/mL (≈ 451 µM) was the least that counted as inhibitory in [1] (MIC). In data set [2], this compound showed a GI50 of 62.5 µg/mL (≈ 113 µM). The selectivity ratio in data set [3] was found to be 0.25.
As for `CC(=O)Nc1ccc(-c2ccc(C(=O)Nc3cc(C(=O)Nc4cc(C(=O)NCCCN(C)C)n(C)c4)n(C)c3)o2)cc1`, it took 125 µg/mL (≈ 218 µM) to inhibit growth in data set [1] (MIC). In [2], this compound yielded a GI50 of 250 µg/mL (≈ 436 µM). In addition, the selectivity ratio in data set [3] came out at 2.
In the same order, the values of `CC(=O)Nc1ccc(-c2cc(C(=O)Nc3cc(C(=O)Nc4cc(C(=O)NCCCN(C)C)n(C)c4)n(C)c3)n(C)c2)cc1` are 125 µg/mL (≈ 213 µM), 500 µg/mL (≈ 852 µM) and 4.
In the case of `Cn1cc(NC(=O)c2cc(NC(=O)c3cc(NC=O)cn3C)cn2C)cc1C(=O)NCCC(=N)N` [STALLIMYCIN], the result (in [4]; in data set [5]; in data set [6]; in the data set on unidentified [7]; in data set [8]) was Active. Moreover, it took 31.2 µg/mL (≈ 64.9 µM) to inhibit growth in data set [1] (MIC). For the same compound, the GI50 in data set [2] was determined as 62.5 µg/mL (≈ 130 µM). Also, the selectivity ratio in data set [3] was 2.
The compound `CC(=O)Nc1ccc(-c2csc(C(=O)Nc3cc(C(=O)Nc4cc(C(=O)NCCCN(C)C)n(C)c4)n(C)c3)c2)cc1` came in with an MIC in data set [1] of 62.5 µg/mL (≈ 106 µM). This compound came in with a GI50 in data set [2] of 62.5 µg/mL (≈ 106 µM). For the same compound, the selectivity ratio in data set [3] came to 1.
The compound `NNC(=O)c1ccncc1` [ISONIAZID] returned an MIC in data set [1] of 0.05 µg/mL (≈ 0.365 µM). In addition, growth in data set [2] was halved (GI50) at 3000 µg/mL (≈ 21900 µM). Moreover, the selectivity ratio in data set [3] turned out to be 60000.
Taken in the same sequence, the figures for `CO[C@H]1/C=C/O[C@@]2(C)Oc3c(C)c(O)c4c(O)c(c(/C=N/N5CCN(C)CC5)c(O)c4c3C2=O)NC(=O)/C(C)=C\C=C\[C@H](C)[C@H](O)[C@@H](C)[C@@H](O)[C@@H](C)[C@H](OC(C)=O)[C@@H]1C` [RIFAMPIN] were 0.05 µg/mL (≈ 0.0608 µM), 700 µg/mL (≈ 851 µM) and 14000.
Taken in the same sequence, the figures for `CC(=O)Nc1cccc(-c2ccc(C(=O)Nc3cc(C(=O)Nc4cc(C(=O)NCCCN(C)C)n(C)c4)n(C)c3)o2)c1` were 125 µg/mL (≈ 218 µM), 500 µg/mL (≈ 872 µM) and 4.
With `Cc1nc(-c2cnn(C)c2)sc1C(=O)Nc1cc(C(=O)Nc2cc(C(=O)NCCCN(C)C)n(C)c2)n(C)c1`, the outcome (in data set [9]; in [4]; in the data set on unidentified [10]; in data set [6]; with unidentified [11]; in data set [12]) was Active. Besides, it took 31.2 µg/mL (≈ 56.6 µM) to inhibit growth in [1] (MIC). For the same compound, it took 250 µg/mL (≈ 453 µM) to inhibit growth in data set [2] by half (GI50). Further, in [3], the selectivity ratio was 8.
